Measurements from ChEMBL document CHEMBL1144914, “Bisintercalating threading diacridines: relationships between DNA binding, cytotoxicity, and cell cycle arrest” (J Med Chem, 2003).
Numbered stars: 1 amine (or outer) side, 2 acyl side, 3 side chain; on linkers, the order of the positions; unused ones are H or OH. Bridge positions count the residues as written; N and C are the ends. Square brackets hold non-standard residues; d marks the D form. Peptide text beside a SMILES is read from it. I, II: the chains in the order shown. Actinocin(1to9) = Cc1c2oc3c(C)ccc(C(=O)[*:2])c3nc-2c(C(=O)[*:1])c(N)c1=O; NMeV = CN[C@H](C(=O)O)C(C)C; Sar = CNCC(=O)O

Columns and labels:
CCRF-CEM = experiment: Cytotoxicity in human leukemic CCRF-CEM cells.; assay type: functional, cell-based
Outline: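 CCRF-CEM cells in RPMI 1640 with 10% FBS, 2 mM glutamine and pen/strep at 37 °C, 5% CO2, seeded at 1 × 10^5 cells/mL. Agent from 1 mM water stock, diluted in PBS over a concentration range, 72 h exposure. Cells counted by Coulter Counter. Duplicate wells, each curve repeated at least three times. IC50 is 50% growth inhibition versus medium control, from a sigmoidal fit.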

Nucleic Acid [1] = experiment: Dissociation time constant (Tau 1) for dissociation of compound and calf thymus DNA complex; assay type: nucleic-acid assay; conditions: Bos taurus
Outline: (§1)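 Sonicated calf thymus DNA–ligand complex equilibrated 1 h at room temperature in 0.1 SHE buffer (HEPES, EDTA, 0.1 M NaCl, pH 7.0), then rapidly mixed with SDS at 23 °C. Final concentrations 500 μM DNA, 50 μM ligand, 20 mM SDS. Absorbance followed at 423 nm over 420–3600 s and expressed as fraction of reaction. Multiexponential nonlinear least-squares fit; mean of five runs.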

Nucleic Acid [2] = experiment: Dissociation time constant (Tau 2) for dissociation of compound and calf thymus DNA complex; assay type: nucleic-acid assay; conditions: Bos taurus; outline: as §1
Nucleic Acid [3] = experiment: Dissociation time constant (Tau 3) for dissociation of compound and calf thymus DNA complex; assay type: nucleic-acid assay; conditions: Bos taurus; outline: as §1

| Time constant (Nucleic Acid [1]) | Time constant (Nucleic Acid [2]) | Time constant (Nucleic Acid [3]) | Compound | IC50 (CCRF-CEM) |
| --- | --- | --- | --- | --- |
| – | – | – | O=C(NCCN1CCOCC1)c1cccc2c(NCCCCNCCCNc3c4ccccc4nc4c(C(=O)NCCN5CCOCC5)cccc34)c3ccccc3nc12 | 0.075 µM |
| – | – | – | O=C(NCCN1CCOCC1)c1cccc2c(NCCCCCCNc3c4ccccc4nc4c(C(=O)NCCN5CCOCC5)cccc34)c3ccccc3nc12 | 0.71 µM |
| – | – | – | O=C(NCCN1CCOCC1)c1cccc2c(NCCCCCCCCNc3c4ccccc4nc4c(C(=O)NCCN5CCOCC5)cccc34)c3ccccc3nc12 | 0.81 µM |
| – | – | – | O=C(NCCN1CCOCC1)c1cccc2c(NCCN3CCN(CCNc4c5ccccc5nc5c(C(=O)NCCN6CCOCC6)cccc45)CC3)c3ccccc3nc12 | 0.29 µM |
| – | – | – | CN(C)CCNC(=O)c1cccc2c(NCCCCCCNc3c4ccccc4nc4c(C(=O)NCCN(C)C)cccc34)c3ccccc3nc12 | 0.087 µM |
| 6 s | 33 s | 180 s | CN(C)CCNC(=O)c1cccc2c(NCCNCCNCCNc3c4ccccc4nc4c(C(=O)NCCN(C)C)cccc34)c3ccccc3nc12 | 0.59 µM |
| – | – | – | COC(=O)[C@@H]1c2cc3c(c(O)c2[C@@H](O[C@@H]2O[C@@H](C)[C@H](OC)[C@@](C)(OC)[C@H]2OC)C[C@]1(C)O)C(=O)c1c(O)cc2c(c1C3=O)O[C@@H]1O[C@@]2(C)[C@H](O)[C@@H](N(C)C)[C@@H]1O [NOGALAMYCIN] | 0.059 µM |
| – | – | – | COC1C(O)CC(OC2CC(Oc3cc4cc5c(c(O)c4c(O)c3C)C(=O)[C@@H](OC3CC(OC4CC(OC6CC(C)(O)C(OC(C)=O)C(C)O6)C(O)C(C)O4)C(O)C(C)O3)[C@H]([C@H](OC)C(=O)[C@@H](O)[C@@H](C)O)C5)OC(C)C2OC(C)=O)OC1C (stereo partly drawn) [CHROMOMYCIN] | 0.0035 µM |
| – | – | – | O=C(NCCN1CCOCC1)c1cccc2c(NCCNCCNCCNc3c4ccccc4nc4c(C(=O)NCCN5CCOCC5)cccc34)c3ccccc3nc12 | 0.71 µM |
| – | – | – | COc1cc(NS(C)(=O)=O)ccc1Nc1c2ccccc2nc2ccccc12 [AMSACRINE] | 0.13 µM |
| – | – | – | CN(C)CCNC(=O)c1cccc2c(NCCCCNCCCNc3c4ccccc4nc4c(C(=O)NCCN(C)C)cccc34)c3ccccc3nc12 | 0.25 µM |
| 7 s | 22 s | 220 s | CN(C)CCNC(=O)c1cccc2c(NCCN3CCN(CCNc4c5ccccc5nc5c(C(=O)NCCN(C)C)cccc45)CC3)c3ccccc3nc12 | 0.063 µM |
| 5 s | 17 s | 53 s | CN(C)CCNC(=O)c1cccc2c(NCCCCCCCCNc3c4ccccc4nc4c(C(=O)NCCN(C)C)cccc34)c3ccccc3nc12 | 0.035 µM |
| – | – | – | CS[C@H]1SC[C@H]2C(=O)N(C)[C@@H](C(C)C)C(=O)OC[C@@H](NC(=O)c3cnc4ccccc4n3)C(=O)N[C@@H](C)C(=O)N(C)[C@@H]1C(=O)N(C)[C@@H](C(C)C)C(=O)OC[C@@H](NC(=O)c1cnc3ccccc3n1)C(=O)N[C@@H](C)C(=O)N2C [ECHINOMYCIN] | 0.0005 µM |
| 5 s | 30 s | 88 s | O=C(NCCN1CCOCC1)c1cccc2c(NCCCNCCCNc3c4ccccc4nc4c(C(=O)NCCN5CCOCC5)cccc34)c3ccccc3nc12 | 0.047 µM |
| – | – | – | COc1cc(NS(C)(=O)=O)ccc1Nc1c2ccccc2nc2c(C(N)=O)cccc12 | 0.12 µM |
| 6 s | 32 s | 130 s | CN(C)CCNC(=O)c1cccc2c(NCCCNCCCNc3c4ccccc4nc4c(C(=O)NCCN(C)C)cccc34)c3ccccc3nc12 | 0.05 µM |
| – | – | – | O=C1c2c(O)ccc(O)c2C(=O)c2c(NCCNCCO)ccc(NCCNCCO)c21 [MITOXANTRONE] | 0.0036 µM |
| – | – | – | CC[C@@]1(O)C(=O)OCc2c1cc1n(c2=O)Cc2cc3ccccc3nc2-1 [CAMPTOTHECIN] | 0.0053 µM |
| 19 s | 68 s | 790 s | Cc1c2oc3c(C)ccc(C(=O)N[C@@H]4C(=O)N[C@H](C(C)C)C(=O)N5CCC[C@H]5C(=O)N(C)CC(=O)N(C)[C@@H](C(C)C)C(=O)O[C@@H]4C)c3nc-2c(C(=O)N[C@@H]2C(=O)N[C@H](C(C)C)C(=O)N3CCC[C@H]3C(=O)N(C)CC(=O)N(C)[C@@H](C(C)C)C(=O)O[C@@H]2C)c(N)c1=O [DACTINOMYCIN] (I: T[dV]P[Sar][NMeV] / II: T[dV]P[Sar][NMeV]; ester I:1-I:C, II:1-II:C; linker I:N-II:N via Actinocin(1to9)) | 0.0016 µM |
